In PMC3162150 (Cancer Chemotherapy and Pharmacology, 2011):
Several values for one entry are separate records, joined by “and”; a condition that tells them apart may be missing. Identical values can stand only once. Like-named read-outs stand apart in the source and are kept apart here. One block for each compound: values may come before it.

Assays:
[1] = type: in vivo, human; conditions: for AUC0–∞ ratio (90% CI), panobinostat + ketoconazole / panobinostat alone / C max ratio (90% CI), panobinostat + ketoconazole / panobinostat alone: geometric mean ratio; for CL/F: geometric mean
[2] = tested on: human cytochrome P450 CYP3A4; conditions: in vitro; minor involvement of CYP2D6 and CYP2C19; no reference given; cited from earlier work
CYP3A = assay: Estimate of fraction of panobinostat cleared by CYP3A from AUC ratio; type: in vivo, human
[3] = 12-lead ECG monitoring during the core phase
[4] = cited from earlier work
[5] = type: in vivo, human
Method in brief: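 Patients took 20 mg of the oral test compound each Monday, Wednesday and Friday from day 15 (extension phase) until disease progression or withdrawal. Before that, in cycle 1, they had single 20 mg doses on day 1 and day 8; the day 8 dose followed a CYP3A inhibitor given at 400 mg once daily on days 5–9. Laboratory assessments were done weekly during the extension.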

[6] = Adverse events and laboratory safety assessment; type: in vivo, human
[7] = cited from earlier work; remark: listed apart in the source
[8] = 20 mg panobinostat, ketoconazole 400 mg
[9] = 20 mg panobinostat, ketoconazole 400 mg, listed as panobinostat
[10] = period 1 (panobinostat only), N = 14
[11] = period 3 (concomitant panobinostat and ketoconazole), N = 14
[12] = ref personal communication Margaret M Woo, Novartis
[13] = extension phase, panobinostat 20 mg MWF, 13 patients
[14] = period 2 (ketoconazole only), N = 14

change in T max or half-life in the presence of ketoconazole [1, 8]: No substantial change | residual panobinostat in plasma prior to the day 8 dose ([1]; after 20 mg dose on day 1, LLOQ 0.5 ng/ml): No residual panobinostat was detectable | AUC0–∞ ratio (90% CI), panobinostat + ketoconazole / panobinostat alone [1, 8]: 1.8 (1.5–2.2) | C max ratio (90% CI), panobinostat + ketoconazole / panobinostat alone [1, 8]: 1.6 (1.2–2.2) | AUC0–∞ ratio (90% CI), panobinostat + ketoconazole / panobinostat alone [1, 9]: 1.8 | C max ratio (90% CI), panobinostat + ketoconazole / panobinostat alone [1, 9]: 1.6 | Tmax ([1]; human, plasma, oral, 20 mg): 1 h | half-life ([1]; human, plasma, oral, 20 mg): 14 h | AUC(0-inf) ([1]; human, plasma, po, 20 mg): 133 ng·h/mL | Cmax ([1]; human, plasma, po, 20 mg): 18.5 ng/mL | T max difference, panobinostat + ketoconazole vs panobinostat alone ([1]; median (minimum and maximum difference)): 0.0 (−2.5 to 3.0) h | CL/F ([1]; panobinostat 20 mg + ketoconazole 400 mg): 90.6 L/h | CL/F ([1]; panobinostat 20 mg alone): 150.3 L/h | contribution of CYP pathways to the overall metabolism (CYP3A; from fmCYP3A estimate): < 50% | fmCYP3A (fraction of panobinostat cleared by CYP3A) (CYP3A; in vivo): 0.4 | Fractional excretion of phosphate ([5]; Subj nr 00005, day 54, extension phase): 5.3 (day 54) % | Fractional excretion of phosphate ([5]; Subj nr 00005, day 61, extension phase): 3.2 (day 61) % | Fractional excretion of phosphate ([5]; Subj nr 00007, day 70, extension phase): 19.4 (day 70) % | Fractional excretion of phosphate ([5]; Subj nr 00007, day 77, extension phase): 19.0 (day 77) % | Fractional excretion of phosphate ([5]; Subj nr 00010, day 36, extension phase): 2.7 (day 36) % | Fractional excretion of phosphate ([5]; Subj nr 00010, day 43, extension phase): 8.9 (day 43) %
SMILES: Cc1[nH]c2ccccc2c1CCNCc1ccc(/C=C/C(=O)NO)cc1 [Panobinostat]
share of oxidative metabolism mediated by CYP3A4 [2]: 70–98% | mean QTc increase at any moment compared with baseline ([3]; core phase (15 days; panobinostat 20 mg days 1 and 8, ketoconazole days 5–9)): below 5% | increases in QTc ≥ 60 ms compared with baseline ([3]; core phase, all three periods): No increases | Ectopic activity [3, 10]: 2 (14%) patients (%) | New QTcB >450 ms [3, 10]: 3 (21%) patients (%) | QTcB increase >60 ms [3, 10]: 0 patients (%) | ST segment depression [3, 10]: 0 patients (%) | Sinus bradycardia [3, 10]: 0 patients (%) | Sinus tachycardia [3, 10]: 0 patients (%) | T wave changes [3, 10]: 2 (14%) patients (%) | patients with other transient ECG abnormalities [3, 10]: 21% | Ectopic activity [3, 11]: 2 (14%) patients (%) | New QTcB >450 ms [3, 11]: 2 (14%) patients (%) | QTcB increase >60 ms [3, 11]: 0 patients (%) | ST segment depression [3, 11]: 2 (14%) patients (%) | Sinus bradycardia [3, 11]: 0 patients (%) | Sinus tachycardia [3, 11]: 2 (14%) patients (%) | T wave changes [3, 11]: 2 (14%) patients (%) | patients with other transient ECG abnormalities [3, 11]: 43% | inter-individual variability in pharmacokinetics [4, 12]: 60% | intra-individual variability in pharmacokinetics [4, 12]: 30% | dose dependence of C max and AUC ([4]; two dose-escalation trials, dose between 20 and <60 mg): increase linearly with the dose | adverse events categorized as grade 1 ([6]; core phase): 42.9 % of all events | adverse events categorized as grade 2 ([6]; core phase): 35.7 % of all events | anorexia, regardless of relationship to study drug ([6]; core phase, N = 14): 4 patients | diarrhea, regardless of relationship to study drug ([6]; core phase, N = 14): 5 patients | fatigue, regardless of relationship to study drug ([6]; core phase, N = 14): 2 patients | hypophosphatemia, regardless of relationship to study drug ([6]; core phase, N = 14): 3 patients | myalgia, regardless of relationship to study drug ([6]; core phase, N = 14): 3 patients | nausea, regardless of relationship to study drug ([6]; core phase, N = 14): 3 patients | vomiting, regardless of relationship to study drug ([6]; core phase, N = 14): 4 patients | asymptomatic hypophosphatemia of grade ≥ 2 ([6]; during the trial, nine out of fourteen patients): 64% | anorexia, regardless of relationship to study drug [6, 13]: 7 patients | diarrhea, regardless of relationship to study drug [6, 13]: 8 patients | fatigue, regardless of relationship to study drug [6, 13]: 7 patients | hypophosphatemia, regardless of relationship to study drug [6, 13]: 9 patients | vomiting, regardless of relationship to study drug [6, 13]: 8 patients | nausea, regardless of relationship to study drug ([6]; extension phase, single-agent panobinostat 20 mg oral MWF, 13 patients): 10 patients | neutropenia ([6]; panobinostat administered for a prolonged period (extension phase)): 2 patients | dose-limiting thrombocytopenia ([7]; patients with Hodgkin's lymphoma, dose escalation, of 13 patients): four | grade 3/4 thrombocytopenia ([7]; patients with Hodgkin's lymphoma, dose escalation): 10 out of 13

SMILES: CC(=O)N1CCN(c2ccc(OCC3COC(Cn4ccnc4)(c4ccc(Cl)cc4Cl)O3)cc2)CC1 (stereo not drawn) [ketoconazole, reference compound]
Ectopic activity [3, 14]: 1 (7%) patients (%) | New QTcB >450 ms [3, 14]: 2 (14%) patients (%) | Sinus tachycardia [3, 14]: 0 patients (%) | T wave changes [3, 14]: 1 (7%) patients (%) | patients with other transient ECG abnormalities [3, 14]: 21% | QTcB increase >30 ms ([3]; period 2 (ketoconazole only, day 5 until day 8), N = 14): 3 patients (%) and 3 (21%) patients (%)

SMILES: O=C(CCCCCCC(=O)Nc1ccccc1)NO [vorinostat, reference compound]
asymptomatic hypophosphatemia reported with single agent ([7]; review of toxicities of HDAC inhibitors): 5%
